# APJ antagonist: antagonists of human apelin receptor APJ, primary screen, CHO-K1 cells, beta-arrestin complementation, luminescence; P35414; inhibition, % at 20 µM; actives 0.32% (n = 330,000); AID 2521, 2010;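 active = inhibition above about 40% at 20 µM, limit read from the data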;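 note: cells challenged with 10 nM apelin-13 agonist together with compound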
# APJ ag: agonists of human apelin receptor APJ, primary screen, CHO-K1 cells, PathHunter beta-arrestin, luminescence | activation, % at 20 µM | 0% DMSO wells, 100% apelin | actives 0.11% (n = 330,000);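 active = activation more than six SD over the plate average, tested at 20 µM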
#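 Test system – PathHunter CHO-K1 APJ (AGTRL-1) beta-arrestin reporter cells · Input – 1000 cells/well · Compound – single test compound dose, 20 µM final, 1% DMSO · Times – compound stimulation 90 min at 25 °C, detection 60 min · Technique – beta-gal luminescence · Read-out basis – APJ–arrestin association signal · Control set – negative DMSO alone, positive Apelin-13 at 10 nM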
# CXCR6 inh: CXCR6 receptor inhibitors, primary screen, cell-based, beta-arrestin, luminescence, CHO-K1 PathHunter, 1536-well. C-X-C chemokine receptor type 6 (Homo sapiens), O00574. inhibition, % at 20 µM. actives 0.36% (n = 360,000). AID 602244, 2012; in the data active = inhibition above about 34%, passing the limit was not always enough;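 note: antagonist mode with CXCL16 agonist at 10 nM final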
# EBI2 antag: EBI2 receptor antagonists, beta-arrestin recruitment, primary screen, cell-based, luminescence, 7a,25-OHC stimulation, uHTS; G-protein coupled receptor 183 (Homo sapiens), P32249; 7a,25-OHC stimulated; inhibition, % at 5 µM; actives 0.81% (n = 360,000); AID 651636, 2012; in the data active = inhibition above about 38%;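 note: enzyme fragment complementation signal reports receptor beta-arrestin coupling in cells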
# CCR6 antagonist: CCR6 receptor antagonists, primary screen, cell-based, CHO-K1, luminescence, beta-arrestin, uHTS | AID 493098, 2011 | CHO-K1 CCR6 PathHunter beta-arrestin, CCL20-stimulated | inhibition, % at 20 µM | actives 0.49% (n = 340,000) | C-C chemokine receptor type 6 (Homo sapiens), P51684;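 active = compounds whose inhibition of the agonist-driven luminescence signal at 20 µM reaches about 50%, limit read from the data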;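 note: cells stimulated with CCL20 at 14 nM final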
# m5-HT2A agonist: mouse Htr2a agonists via beta-arrestin recruitment, primary screen, cell-based, luminescence | CHO-K1 mHTR2A beta-arrestin complementation; percent of 30 µM serotonin response | activation, % at 7.6 µM | actives 0.66% (n = 360,000) | AID 624169, 2012;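 active = activation above a run cutoff, the mean activation of all tested compounds plus 3 SD, cut at about 14% in these data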
# MOR ag counter: OPRM1 agonists via beta-arrestin recruitment, confirmation, counter-screen for mouse HTR2A agonist project, cell-based, luminescence, single concentration; activation, % at 9.3 µM; actives 5.3% (n = 2,300); AID 624380, 2012; shares compounds with m5-HT2A agonist; U2OS OPRM1 beta-arrestin PathHunter; DMSO 0%, DAMGO 9.3 µM 100%;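 active = mean activation above the mean of DMSO-only wells plus 3 SD, cut at about 0.5% in these data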
# Target sequence (P35372 whole entry, looked up): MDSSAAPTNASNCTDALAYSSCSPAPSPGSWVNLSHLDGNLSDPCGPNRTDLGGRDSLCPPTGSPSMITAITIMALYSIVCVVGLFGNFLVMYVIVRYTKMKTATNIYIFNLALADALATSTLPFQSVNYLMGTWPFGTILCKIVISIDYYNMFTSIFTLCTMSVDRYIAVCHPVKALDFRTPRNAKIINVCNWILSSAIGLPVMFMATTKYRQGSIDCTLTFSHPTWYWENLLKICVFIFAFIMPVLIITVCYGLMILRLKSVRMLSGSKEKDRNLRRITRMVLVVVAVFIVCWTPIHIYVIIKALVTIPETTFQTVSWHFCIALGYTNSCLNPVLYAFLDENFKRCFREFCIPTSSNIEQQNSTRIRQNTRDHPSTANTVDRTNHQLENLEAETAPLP
# m5-HT2A ag conf: mouse HTR2A agonists, beta-arrestin recruitment, confirmation, cell-based, luminescence, CHO-K1 PathHunter, triplicate. shares compounds with m5-HT2A agonist. DMSO 0%, 30 µM serotonin 100%. actives 19% (n = 2,300). activation, % at 7.6 µM;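 active = mean activation across triplicates above the hit threshold derived in the original primary screen, cut at about 15% in these data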
# Numbers stand for hits; . = inactive; / = not tested or not shown. This is a sample that favours compounds with a hit; in the whole collection about 2.1% have one here.
SMILES,APJ antagonist,APJ ag,CXCR6 inh,EBI2 antag,CCR6 antagonist,m5-HT2A agonist,MOR ag counter,m5-HT2A ag conf
O=C(CCC(=O)Nc1ccccc1)N/N=C/c1ccco1,.,.,.,.,.,.,/,/
Cc1cccc(-c2noc(-c3ccccc3C(=O)NCc3ccco3)n2)c1,.,.,.,.,.,.,/,/
COc1cccc(CN2CCN(C(=O)c3ccco3)CC2)c1,.,.,.,.,.,37,.,109
COc1cc([N+](=O)[O-])ccc1NC(=O)/C=C\C(=O)O,.,.,.,.,.,22,.,.
CC(=O)c1cn(CC(=O)Nc2ccccc2)c2ccccc12,.,.,.,.,.,20,.,.
C=C(C)c1cccc(C(C)(C)NC(=O)Nc2cc(C)ccn2)c1,.,.,.,.,.,35,.,30
Cc1ccccc1OCCCCCCN1CCNCC1,.,.,.,.,.,.,/,/
Cc1ccc(S(=O)(=O)NC2=C(N3CCN(c4ccccc4F)CC3)C(=O)c3ccccc3C2=O)cc1,.,.,.,.,.,.,/,/
COCCN(Cc1ccccc1)C(=O)c1ccc(C(=O)c2ccccc2)cc1,.,.,.,.,.,22,.,.
Cc1ccccc1NC(=S)NCc1ccc2c(c1)cc(C)n2C,.,.,.,.,.,19.9,.,.
O=C(NC(=S)N1CCN(c2ccc(Cl)cc2[N+](=O)[O-])CC1)c1ccco1,.,.,.,.,.,.,/,/
CCc1ccccc1NC(=O)N1CCc2ccccc21,.,.,.,.,.,17,.,.
Cc1ccc(NC(=O)CSc2nnc(NC(=O)C3CC3)s2)cc1,.,.,.,.,.,.,/,/
O=C(Cn1nnc2ccccc21)OCC(=O)c1ccccc1,.,.,.,.,.,.,/,/
COc1ccccc1C(=O)COC(=O)C(CCSC)NC(=O)COc1ccccc1 (centres undefined),.,.,.,.,.,.,/,/
O=C(Cc1cccc(C(F)(F)F)c1)NCc1cccc(Cl)c1,.,.,.,.,.,25,.,.
CC(=O)c1ccc(OC(=O)N(c2ccccc2)c2ccccc2)cc1,.,.,.,.,.,.,/,/
CC(C)(C)n1cnc2cc(NCc3ccccc3O)ccc21,.,.,.,.,.,.,/,/
COc1ccc(S(=O)(=O)N(C)CC(=O)N2CCCCC2)cc1Cl,.,.,.,.,.,15,.,.
CN(CC(=O)Nc1ccc(Cl)cc1)CC(=O)N1CCc2ccccc21,/,/,.,.,/,17,.,.
O=C(NCc1ccc(Cl)cc1)N1CCN(Cc2ccccc2)CC1,.,.,.,.,.,34.9,.,.
COc1cc(/C=C2\SC(c3ccc(C)cc3)=NC2=O)cc(OC)c1OC,.,.,.,.,.,.,/,/
Cc1ccc2[nH]c(=O)c(CN(CCO)C(=O)N(C)C)cc2c1,.,.,.,.,.,22,.,.
COc1ccc(NC(=S)N(CCc2c(C)[nH]c3ccc(C)cc23)Cc2ccco2)cc1,.,.,.,.,.,23,.,.
CCOC(=O)CCC(=O)Nc1ccc(S(=O)(=O)Nc2cc(OC)nc(OC)n2)cc1,.,.,.,.,.,21.6,.,.
SMILES,APJ antagonist,APJ ag,CXCR6 inh,EBI2 antag,CCR6 antagonist,m5-HT2A agonist,MOR ag counter,m5-HT2A ag conf
COc1ccc(CN2CCN(C(=O)c3cccs3)CC2)cc1,.,.,.,.,.,29,.,50
O=C(COc1cc(Cl)c(Cl)cc1Cl)Nc1cccc(O)c1,.,.,.,.,.,22,.,.
COc1cc2[nH]c(=S)n(Cc3cccs3)c(=O)c2cc1OC,.,.,.,.,.,19,.,.
O=C(COc1ccccc1)N1CCN(c2ncccn2)CC1,.,.,.,.,.,.,/,/
O=C(NC1(C(F)(F)F)NC(=O)N(c2ccc(F)cc2)C1=O)c1ccncc1 (centres undefined),.,.,.,.,.,.,/,/
CCOC(=O)N1CCC(c2cc(=O)n3[nH]cc(C(=O)OC)c3n2)CC1,.,.,.,.,.,20,.,.
O=C(Nc1nnc(C2CC2)s1)c1cccc(S(=O)(=O)N2CC(c3ccccc3)CC2=O)c1 (centres undefined),.,.,.,.,.,17,.,.
O=S(=O)(NC1=NCCCCC1)c1cc(F)ccc1F,.,.,.,.,.,22,.,.
CCCCCC(=O)N1C[C@H](n2cc(-c3ccc(F)cc3)nn2)[C@@H](O)C[C@@H]1c1ccc(C)cc1,/,/,.,.,/,23,.,.
CCSc1ccc([C@@H]2[C@@H]3C(=O)N(CC)C(=O)[C@@H]3[C@]3(C(=O)OC)CCCCN23)cc1,.,.,.,.,.,.,/,/
O=C(CSC1=NCCS1)N1CCCC1,.,.,.,.,.,.,/,/
CC(=O)Nc1ccc(S(=O)(=O)NCCc2c[nH]c3ccc(C)cc23)cc1,.,.,.,.,.,.,/,/
CN1CCN(C(=O)c2cc(=O)c3cc(Cl)ccc3o2)CC1,.,.,.,.,.,.,/,/
CC(C)C(=O)NC(NCC1CCCO1)C(Cl)(Cl)Cl (centres undefined),.,.,.,.,.,17,.,.
C=CCCC(=O)NC1CC(C)(C)Cc2c1cnn2-c1cccc(F)c1 (centres undefined),.,.,.,.,.,.,/,/
Oc1ccc(Br)cc1-c1cc(-c2ccccc2F)[nH]n1,.,.,.,.,.,.,/,/
